Screening data (PubChem BioAssay)
This is a sample that favours compounds with a hit; in the whole collection about 2.1% have one here.
ARNT TACC3 PPI – ARNT/TACC3 interaction disruption; Q9Y6A5; AlphaScreen His-ARNT PAS-B/GST-TACC3 binding, luminescence; TACC3 fragment carries E629A point mutation; inhibition, % at 9.99 µM; actives 0.66% (n = 390,000);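 active = mean inhibition of replicates at least 50% and at least half of replicates each reaching 50%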;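 note: 0% = complete ARNT plus TACC3 wells and 100% = ARNT alone without TACC3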
FGF22 binding – binders of recombinant human FGF22 by thermal shift | Q9HCT0 | SYPRO orange fluorescence; percent of sucrose octasulfate shift, DMSO zero | actives 1.5% (n = 340,000) | activity (Tm shift, normalised), % at 9.99 µM;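 active = mean Tm shift, scaled 0 neutral to 100 positive control, at about 1.3% or above, every replicate too, limit read from the data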
FN deposit inh – fibronectin deposition inhibition | AH1F fibroblasts, Alexa488-fibronectin deposition fluorescence, overnight | actives 0.086% (n = 350,000) | inhibition, % at 12.6 µM;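 active = mean inhibition across replicates of 30% or more, regardless of how many single replicates reach that level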;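 note: positive control wells lacked labelled fibronectin entirely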
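Assay system: AH1F fibroblast monolayer, labelled fibronectin deposition. Amount: 10000 cells per well. Also added: labelled fibronectin 24 nM. Compound: single-point pinned compound. Incubation: cell attachment 1 h, compound and FN exposure overnight. Detection: fluorescence after three HBSS washes, excitation 485 nm, emission 525 nm. Read-out: inhibition of fibronectin deposition signal.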
ERp5 block – blocks human ERp5 reductase activity on insulin. actives 0.05% (n = 350,000). AID 651711. ERp5 insulin aggregation, absorbance 650 nm, 90 min. inhibition, % at 9.99 µM;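 active = mean replicate inhibition above about 25%, with every replicate also reaching it, limit read from the data, passing the limit was not always enough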
AF4-AF9 inh – blocks AF4 peptide binding to human AF9. P42568. AlphaScreen, biotin-AF4 peptide binding to FLAG-AF9. inhibition, % at 10 µM. actives 0.47% (n = 350,000);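 active = every replicate reaching a set inhibition limit, whatever the replicate mean, cut at about 25% in these data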;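 note: 0% = plate neutral control median and 100% = total signal loss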
Target sequence (P42568 whole entry, looked up): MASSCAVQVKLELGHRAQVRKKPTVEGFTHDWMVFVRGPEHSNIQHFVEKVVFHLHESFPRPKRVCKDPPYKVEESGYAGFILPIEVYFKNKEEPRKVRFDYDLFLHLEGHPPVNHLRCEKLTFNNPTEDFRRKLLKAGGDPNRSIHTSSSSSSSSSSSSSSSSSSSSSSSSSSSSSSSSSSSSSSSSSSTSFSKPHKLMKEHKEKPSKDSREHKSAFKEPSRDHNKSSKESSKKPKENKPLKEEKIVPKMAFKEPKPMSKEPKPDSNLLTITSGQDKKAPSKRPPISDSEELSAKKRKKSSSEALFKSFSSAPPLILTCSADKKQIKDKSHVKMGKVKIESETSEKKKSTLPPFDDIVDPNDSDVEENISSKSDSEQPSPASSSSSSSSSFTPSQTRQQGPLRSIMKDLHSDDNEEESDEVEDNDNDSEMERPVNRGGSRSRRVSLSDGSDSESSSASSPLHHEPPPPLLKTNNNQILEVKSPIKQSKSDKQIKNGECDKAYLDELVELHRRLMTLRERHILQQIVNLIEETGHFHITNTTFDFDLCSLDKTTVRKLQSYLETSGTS
PDI turbidity – inhibitors of human protein disulfide isomerase. P07237. PDI insulin aggregation turbidity, A650, 90 min. inhibition, % at 10 µM. actives 0.052% (n = 350,000);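 active = mean inhibition across replicates of 30% or more, whatever share of single replicates reach that level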
Numbers without * were called inactive; ? = inconclusive; . = no result shown; ! = a repeat was not active.

SMILES	ARNT TACC3 PPI	FGF22 binding	FN deposit inh	ERp5 block	AF4-AF9 inh	PDI turbidity
O=[N+]([O-])c1ccc(-c2nnc(-c3ccccc3)c(NCCCO)n2)cc1	-5	.	1	.	.	-7
CCOc1ccc(C(C)=O)cc1CSc1nc2nc(C)cc(C)n2n1	7	43*	14	2	-19	-3
Cc1ccc(NC(=O)Nc2ccc3c(c2)C(=O)N(C)[C@H]2CC[C@H](CC(=O)O)O[C@@H]2CO3)cc1	-21	0	4	1	-12	.
O=S(=O)(O)c1cc(Cl)cc(N=Nc2ccc(O)cc2O)c1O	63*	.	9	-5	10	3
O=C(Cn1ccc(=O)[nH]c1=O)Nc1ccc(O)c([N+](=O)[O-])c1	-6	43*	0	0	1	-2
Cc1cc2c(N=O)c(NO)ccc2[nH]1	80*	.	.	.	.	-24
Cc1ccc(SCC(=O)NCC2CCCO2)cc1 (centres undefined)	-9	43*	-3	2	-8	16
COc1ccc(S(=O)(=O)Nc2ccc3c(c2)C(=O)N([C@H](C)CO)C[C@H](C)[C@H](CN(C)C(=O)Nc2ccccc2)O3)cc1	9	-1	.	29*	0	.
COc1cccc(NC(=O)N2CC(=O)N3[C@H](CO)[C@H](c4ccc(Br)cc4)[C@@H]3C2)c1	.	.	.	-6	-4	.
O=C(N[C@H]1CC[C@H](CC(=O)N2CCCCC2)O[C@H]1CO)c1ccc2c(c1)OCO2	0	0	.	2	-2	.
C[C@H](CO)N1C[C@H](C)[C@@H](CN(C)CC2CCCCC2)Oc2ccc(NC(=O)Nc3cccc4ccccc34)cc2CC1=O	47*	0	.	4	2	.
C[C@H](CO)N1C[C@H](C)[C@@H](CN(C)Cc2ccc(Oc3ccccc3)cc2)Oc2ccc(NC(=O)CCCN(C)C)cc2CC1=O	21	0	.	0	?	.
CNC[C@@H]1Oc2cc(C#CCN(C)C)ccc2S(=O)(=O)N([C@H](C)CO)C[C@H]1C	-43	0	-2	-7	15	.
O=S(=O)(c1ccc(NC(=S)NN=Cc2ccccc2O)cc1)N1CCCCC1	46*	0	14	12	2	-7
C[C@H](CO)N1C[C@H](C)[C@@H](CN(C)S(=O)(=O)c2ccc(F)cc2)Oc2ccc(NC(=O)Nc3ccc(C(F)(F)F)cc3)cc2C1=O	1	0	17	-5	-3	-4
C[C@H](CO)N1C[C@H](C)[C@@H](CN(C)Cc2ccc(Oc3ccccc3)cc2)Oc2ccc(NC(=O)Nc3cccc4ccccc34)cc2CC1=O	76*	0	.	-4	-1	.
CC1(C)OC(=O)C=C[C@]2(C)[C@H]3CC[C@@]4(C)[C@H](c5ccoc5)OC(=O)[C@H]5O[C@]54[C@]3(C)C(=O)C[C@@H]12	-4	17*	-5	6	5	-5
O=C(CSc1nnc2c(n1)[nH]c1ccccc12)Nc1ccc(S(=O)(=O)Nc2ncccn2)cc1	49*	0	-5	2	-3	1
C[C@H](CO)N1C[C@H](C)[C@H](CN(C)Cc2ccc(Cl)c(Cl)c2)OCCCC[C@H](C)Oc2ccc(NC(=O)Nc3ccccc3)cc2C1=O	16	0	-5	-3	-1	.
Cc1ccc(S(=O)(=O)Nc2ccc(S(=O)(=O)Nc3cc(C)nc(C)n3)cc2)cc1	-8	43*	2	-5	-1	-6
C/C(=N\Nc1nc(-c2ccccn2)nc2ccccc12)c1ccc(F)cc1	5	.	.	.	.	-11
C[C@@H]1CN([C@H](C)CO)C(=O)c2cc(NS(=O)(=O)c3cccs3)ccc2O[C@H]1CN(C)S(C)(=O)=O	0	0	.	2	-3	.
CC(C)C#Cc1cnc2c(c1)C(=O)N([C@H](C)CO)C[C@H](C)[C@H](CN(C)C(=O)c1ccc3c(c1)OCO3)O2	3	0	-7	4	-3	.
CC(=NNC(=S)N1CC2CCC(CC2)C1)c1cnccn1	51*	0	-3	4	-2	16
CC(C)(O)c1[nH]c2ccc(C#N)cc2c1C(C)(C)O	.	0	19	2	46*	.
CC(C)NC(=O)Nc1ccc2c(c1)C(=O)N([C@@H](C)CO)C[C@H](C)[C@@H](CN(C)S(=O)(=O)c1cccs1)O2	.	.	0	.	.	.
CN(C)CC1CC/C(=C\c2ccc(O)cc2)C1=O (centres undefined)	-8	0	6	-1	-2	87*
C[C@H](CO)N1C[C@H](C)[C@H](CN(C)S(=O)(=O)c2cccs2)OCCCC[C@H](C)Oc2ccc(NS(=O)(=O)c3cn(C)cn3)cc2C1=O	-6	0	-10	-2	-2	.
C#CCNC(=O)C1=C[C@@H](c2ccccc2)C[C@@H](OCCCCO)O1	0	1.7*!	0	5	2	8
